In ChEMBL document CHEMBL1129336, “Ryanodine action at calcium release channels. 2. relation to substituents of the cyclohexane ring” (J Med Chem, 1996):

Experiments:
[1] = biological target: Ryanodine receptor 1 (Oryctolagus cuniculus) (UniProt P11716); assay: Displacement of [3H]ryanodine from ryanodine receptor(ryr) of rabbit skeletal muscle
In short: (§1)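 Radioligand displacement assays of [3H]ryanodine binding at the ryanodine receptor, one each on rabbit skeletal muscle, mouse brain and canine ventricle preparations. Values are means of three to five experiments, each run in duplicate; standard error is reported as percent of the mean.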

[2] = Inhibition of contraction on electrical stimulation of cardiac muscle using rat right ventricular muscle strips; format: functional, Muscle tissue
In short: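 Physiological function test on intact rat ventricular muscle strips, in which the read-out depends on both tissue penetration and receptor potency. Values are expressed as IC50 from three to five experiments; standard error is reported as percent of the mean.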

[3] = biological target: T1, Ryanodine receptor 2 (Canis lupus familiaris) (UniProt Q8WN72); assay: Displacement of [3H]ryanodine binding to ryanodine receptor(ryr) in canine left ventricular membranes; format: cell membranes; in short: as §1
T1 sequence (whole entry): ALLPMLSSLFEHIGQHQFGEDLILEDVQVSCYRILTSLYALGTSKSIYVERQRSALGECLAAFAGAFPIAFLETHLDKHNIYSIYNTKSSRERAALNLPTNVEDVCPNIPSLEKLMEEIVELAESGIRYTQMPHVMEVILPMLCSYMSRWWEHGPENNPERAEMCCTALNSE

[4] = biological target: T2, Ryanodine receptor 2 (Canis lupus familiaris, UniProt Q8WN72); assay: Binding affinity towards ryanodine receptor in canine ventrical preparation
T2 sequence (Q8WN72 whole entry): T1 sequence (whole entry)
In short: (§2)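 Ryanodine receptor binding assays on tissue preparations. Values are means of three to five experiments, each run in duplicate. Results are reported as Ki for the cardiac ventricle preparation.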

[5] = Inhibitory activity against ryanodine receptor in rabbit muscle; format: functional, Oryctolagus cuniculus; in short: as §2
[6] = biological target: Ryanodine receptor 2 (Mus musculus) (UniProt E9Q401); assay: Displacement of [3H]ryanodine from ryanodine receptor(ryr) of Mouse brain
[7] = Inhibitory activity against ryanodine receptor in Mouse brain; format: functional, tissue-based
[8] = Inhibition of the contraction on electrical stimulation of cardiac muscle using rat right ventricular muscle strips; format: functional, tissue-based; settings: Muscle tissue
In short: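 Contractility test on intact rat ventricular muscle strips. The read-out reflects both tissue penetration and receptor action. Values are means of three to five experiments, expressed as IC50.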

Sequence of Ryanodine receptor 1 (Oryctolagus cuniculus) (P11716 whole entry): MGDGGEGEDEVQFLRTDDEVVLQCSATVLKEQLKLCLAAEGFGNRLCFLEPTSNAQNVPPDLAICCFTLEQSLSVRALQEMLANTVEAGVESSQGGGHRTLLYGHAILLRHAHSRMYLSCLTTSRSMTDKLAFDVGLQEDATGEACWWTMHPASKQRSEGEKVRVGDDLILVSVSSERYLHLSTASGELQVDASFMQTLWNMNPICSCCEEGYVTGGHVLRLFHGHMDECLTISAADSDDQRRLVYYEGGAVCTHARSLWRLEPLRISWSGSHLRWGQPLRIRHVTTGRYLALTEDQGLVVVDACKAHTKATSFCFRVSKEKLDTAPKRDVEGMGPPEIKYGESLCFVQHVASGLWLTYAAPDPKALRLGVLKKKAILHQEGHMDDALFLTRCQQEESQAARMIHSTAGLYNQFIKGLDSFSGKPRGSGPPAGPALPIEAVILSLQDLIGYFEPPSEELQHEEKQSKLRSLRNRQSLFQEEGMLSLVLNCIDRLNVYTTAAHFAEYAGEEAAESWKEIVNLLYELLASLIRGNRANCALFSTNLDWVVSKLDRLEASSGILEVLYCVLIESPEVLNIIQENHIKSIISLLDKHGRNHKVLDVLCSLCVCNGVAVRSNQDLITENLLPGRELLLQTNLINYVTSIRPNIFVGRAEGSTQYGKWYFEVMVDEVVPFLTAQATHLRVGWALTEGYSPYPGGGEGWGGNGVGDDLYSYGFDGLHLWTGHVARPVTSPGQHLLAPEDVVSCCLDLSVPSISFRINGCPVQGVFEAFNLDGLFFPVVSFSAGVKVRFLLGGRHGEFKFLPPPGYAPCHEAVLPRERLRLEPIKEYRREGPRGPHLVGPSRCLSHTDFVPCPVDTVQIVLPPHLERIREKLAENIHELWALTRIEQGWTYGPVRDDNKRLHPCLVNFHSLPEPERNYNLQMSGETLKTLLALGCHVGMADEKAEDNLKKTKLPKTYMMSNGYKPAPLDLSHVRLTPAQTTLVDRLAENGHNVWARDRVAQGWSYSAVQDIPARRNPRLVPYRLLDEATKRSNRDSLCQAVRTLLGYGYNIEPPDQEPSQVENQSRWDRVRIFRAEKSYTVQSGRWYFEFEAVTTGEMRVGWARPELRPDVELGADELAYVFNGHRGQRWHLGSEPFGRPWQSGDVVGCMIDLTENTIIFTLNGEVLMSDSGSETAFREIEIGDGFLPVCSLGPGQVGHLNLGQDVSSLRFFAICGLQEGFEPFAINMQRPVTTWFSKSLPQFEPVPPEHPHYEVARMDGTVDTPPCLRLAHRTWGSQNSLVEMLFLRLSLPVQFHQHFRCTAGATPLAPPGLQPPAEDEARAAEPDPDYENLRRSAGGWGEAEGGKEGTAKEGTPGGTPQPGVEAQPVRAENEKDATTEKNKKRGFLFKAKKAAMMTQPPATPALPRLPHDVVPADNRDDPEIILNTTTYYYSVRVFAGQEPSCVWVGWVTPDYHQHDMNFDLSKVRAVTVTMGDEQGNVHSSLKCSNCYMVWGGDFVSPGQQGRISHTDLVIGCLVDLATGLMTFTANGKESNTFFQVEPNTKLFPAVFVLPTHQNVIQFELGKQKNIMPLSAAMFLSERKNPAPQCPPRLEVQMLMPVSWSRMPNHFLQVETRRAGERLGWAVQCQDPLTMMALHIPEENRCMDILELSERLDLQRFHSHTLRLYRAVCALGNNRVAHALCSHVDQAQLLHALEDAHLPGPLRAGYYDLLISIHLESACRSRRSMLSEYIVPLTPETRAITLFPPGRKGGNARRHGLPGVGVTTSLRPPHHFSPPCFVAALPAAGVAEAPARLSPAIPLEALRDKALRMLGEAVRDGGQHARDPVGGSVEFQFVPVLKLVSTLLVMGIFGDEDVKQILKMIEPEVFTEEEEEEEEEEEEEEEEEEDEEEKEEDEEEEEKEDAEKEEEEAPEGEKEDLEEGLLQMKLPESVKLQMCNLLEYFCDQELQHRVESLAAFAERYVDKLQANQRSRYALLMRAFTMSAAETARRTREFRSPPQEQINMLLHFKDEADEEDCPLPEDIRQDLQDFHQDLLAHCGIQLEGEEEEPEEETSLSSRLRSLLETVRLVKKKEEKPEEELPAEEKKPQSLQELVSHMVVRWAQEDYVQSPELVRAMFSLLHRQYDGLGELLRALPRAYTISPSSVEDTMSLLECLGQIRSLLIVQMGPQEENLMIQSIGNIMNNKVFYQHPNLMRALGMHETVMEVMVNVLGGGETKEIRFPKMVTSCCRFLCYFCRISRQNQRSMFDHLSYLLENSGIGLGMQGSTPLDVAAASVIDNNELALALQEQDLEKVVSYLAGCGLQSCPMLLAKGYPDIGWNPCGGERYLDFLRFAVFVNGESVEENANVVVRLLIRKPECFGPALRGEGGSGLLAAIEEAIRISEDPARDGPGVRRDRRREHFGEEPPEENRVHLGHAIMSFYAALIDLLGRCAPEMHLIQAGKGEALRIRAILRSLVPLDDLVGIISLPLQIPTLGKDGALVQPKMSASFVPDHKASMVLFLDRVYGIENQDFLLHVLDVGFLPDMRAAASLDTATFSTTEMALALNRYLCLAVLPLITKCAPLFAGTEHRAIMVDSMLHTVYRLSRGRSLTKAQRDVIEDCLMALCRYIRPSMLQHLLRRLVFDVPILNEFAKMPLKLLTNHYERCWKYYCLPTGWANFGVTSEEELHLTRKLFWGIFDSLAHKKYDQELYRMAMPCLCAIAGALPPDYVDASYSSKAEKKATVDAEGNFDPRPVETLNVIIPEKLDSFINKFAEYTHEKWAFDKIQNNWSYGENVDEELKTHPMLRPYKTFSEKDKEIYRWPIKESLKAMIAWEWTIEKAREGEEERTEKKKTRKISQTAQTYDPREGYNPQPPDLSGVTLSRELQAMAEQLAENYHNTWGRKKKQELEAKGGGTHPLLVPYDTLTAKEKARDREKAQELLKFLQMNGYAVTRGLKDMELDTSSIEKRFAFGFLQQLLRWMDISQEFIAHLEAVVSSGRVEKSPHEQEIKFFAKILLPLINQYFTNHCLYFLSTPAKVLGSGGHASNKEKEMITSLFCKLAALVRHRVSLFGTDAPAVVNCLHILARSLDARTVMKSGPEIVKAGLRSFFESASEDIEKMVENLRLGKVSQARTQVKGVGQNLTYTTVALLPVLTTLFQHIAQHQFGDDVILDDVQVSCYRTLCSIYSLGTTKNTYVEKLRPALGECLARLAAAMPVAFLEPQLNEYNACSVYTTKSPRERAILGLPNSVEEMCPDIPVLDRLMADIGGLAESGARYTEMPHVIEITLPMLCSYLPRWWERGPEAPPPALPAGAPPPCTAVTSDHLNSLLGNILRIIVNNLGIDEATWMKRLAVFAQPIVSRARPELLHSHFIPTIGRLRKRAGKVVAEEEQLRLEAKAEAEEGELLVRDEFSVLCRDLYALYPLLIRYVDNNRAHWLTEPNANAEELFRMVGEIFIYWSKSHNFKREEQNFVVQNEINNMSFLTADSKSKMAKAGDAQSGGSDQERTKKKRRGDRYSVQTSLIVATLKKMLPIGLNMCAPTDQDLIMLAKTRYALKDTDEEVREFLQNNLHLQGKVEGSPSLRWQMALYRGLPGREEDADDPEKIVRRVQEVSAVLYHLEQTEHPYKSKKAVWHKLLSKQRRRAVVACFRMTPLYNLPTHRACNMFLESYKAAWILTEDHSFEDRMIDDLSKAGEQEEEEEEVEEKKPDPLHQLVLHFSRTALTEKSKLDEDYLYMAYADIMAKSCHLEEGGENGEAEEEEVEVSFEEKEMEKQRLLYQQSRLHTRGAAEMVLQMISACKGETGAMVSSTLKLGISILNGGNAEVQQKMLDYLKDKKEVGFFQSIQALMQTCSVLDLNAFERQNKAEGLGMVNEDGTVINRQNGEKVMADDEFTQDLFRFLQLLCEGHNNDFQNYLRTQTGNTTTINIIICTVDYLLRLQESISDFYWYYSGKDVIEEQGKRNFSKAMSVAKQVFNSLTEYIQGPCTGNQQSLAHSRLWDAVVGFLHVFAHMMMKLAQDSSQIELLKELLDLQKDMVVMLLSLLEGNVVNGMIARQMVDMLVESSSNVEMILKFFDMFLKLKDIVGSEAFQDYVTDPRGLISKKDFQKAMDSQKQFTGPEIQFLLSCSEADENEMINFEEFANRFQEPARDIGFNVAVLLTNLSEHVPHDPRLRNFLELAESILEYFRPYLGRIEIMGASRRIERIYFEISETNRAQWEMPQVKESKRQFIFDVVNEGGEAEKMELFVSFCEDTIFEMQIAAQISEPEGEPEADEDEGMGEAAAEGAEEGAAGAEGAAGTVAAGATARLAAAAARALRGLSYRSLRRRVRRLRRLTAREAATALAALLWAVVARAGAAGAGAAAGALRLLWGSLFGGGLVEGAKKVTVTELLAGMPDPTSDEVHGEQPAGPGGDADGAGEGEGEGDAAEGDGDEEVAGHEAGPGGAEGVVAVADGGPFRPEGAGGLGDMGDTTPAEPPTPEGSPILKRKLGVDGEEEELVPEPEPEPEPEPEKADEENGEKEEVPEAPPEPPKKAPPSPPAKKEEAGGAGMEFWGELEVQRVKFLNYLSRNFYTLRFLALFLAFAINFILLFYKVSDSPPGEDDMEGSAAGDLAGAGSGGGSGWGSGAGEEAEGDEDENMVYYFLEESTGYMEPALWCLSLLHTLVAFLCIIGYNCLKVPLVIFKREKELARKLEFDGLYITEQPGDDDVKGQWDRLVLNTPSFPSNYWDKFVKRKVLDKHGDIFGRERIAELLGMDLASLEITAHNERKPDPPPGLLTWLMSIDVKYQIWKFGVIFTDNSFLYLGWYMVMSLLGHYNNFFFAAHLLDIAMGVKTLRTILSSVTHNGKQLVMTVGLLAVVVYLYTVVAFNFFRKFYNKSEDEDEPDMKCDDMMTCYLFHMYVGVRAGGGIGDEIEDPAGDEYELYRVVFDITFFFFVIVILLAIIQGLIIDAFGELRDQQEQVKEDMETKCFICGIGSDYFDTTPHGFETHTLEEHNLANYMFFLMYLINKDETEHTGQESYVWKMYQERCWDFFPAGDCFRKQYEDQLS

SMILES | Relative activity [1] | Relative activity [2] | Relative activity [3] | other results
CC1=CCC2(O)C3(C)CC4(O)OC2(C1O)C1(O)C3(O)C(OC(=O)c2ccc[nH]2)C(O)(C(C)C)C41C (stereo not given) | 26 | 11 | – | –
CC1CCC2(O)C3(C)CC4(O)OC2(C1N)C1(O)C3(O)C(OC(=O)c2ccc[nH]2)C(O)(C(C)C)C41C (stereo not given) | 68 | – | – | –
CC(C)C1(O)C(OC(=O)c2ccc[nH]2)C2(O)C3(C)CC4(O)OC5(CCCCC35O)C2(O)C41C (stereo not given) | 6.5 | – | – | –
CC(C)C1(O)C(OC(=O)c2ccc[nH]2)C2(O)C3(C)CC4(O)OC5(CC(O)CCC35O)C2(O)C41C (stereo not given) | 0.2 | 28 | 0.42 | –
CC(C)[C@@]1(O)[C@@H](OC(=O)c2ccc[nH]2)[C@@]2(O)[C@@]3(C)C[C@]4(O)O[C@@]5([C@H](O)[C@@H](C)CC[C@]35O)[C@@]2(O)[C@@]14C [RYANODINE] | – | – | – | Ki [4]: 1.8 nM
C=C1CCC2(O)C3(C)CC4(O)OC2(C1OC(=O)c1ccccc1)C1(O)C3(O)C(OC(=O)c2ccc[nH]2)C(O)(C(C)C)C41C (stereo not given) | 3.9 | – | – | –
CONC1C(C)CCC2(O)C3(C)CC4(O)OC12C1(O)C3(O)C(OC(=O)c2ccc[nH]2)C(O)(C(C)C)C41C (stereo not given) | 68 | 31 | 36 | –
CC1CCC2(O)C3(C)CC4(O)OC2(NC1=O)C1(O)C3(O)C(OC(=O)c2ccc[nH]2)C(O)(C(C)C)C41C (stereo not given) | 42 | 11 | 7.4 | –
CO/N=C1\C(C)CCC2(O)C3(C)CC4(O)OC12C1(O)C3(O)C(OC(=O)c2ccc[nH]2)C(O)(C(C)C)C41C (stereo not given) | 13 | 34 | 17 | –
CC(C)[C@@]1(O)[C@@H](OC(=O)c2cc[nH]c2)[C@@]2(O)[C@]3(C)C[C@@]4(O)O[C@@]5([C@H](O)[C@@H](C)CC[C@]35O)[C@@]2(O)[C@@]41C [RYANODINE] | 100 | – | – | IC50 [5]: 3.5 nM; Relative activity [6]: 100; IC50 [7]: 3.3 nM; IC50 [8]: 34 nM
CC1CCC2(O)C3(C)CC4(O)OC2(C1O)C1(O)C3(O)C(OC(=O)c2ccc[nH]2)C(O)(C(C)C)C41C (stereo not given) | 97 | 34 | – | –
